# Assay: Toxicity liver stage against HepG2, at 10uM
# Type: cell-based
# Design: test concentration 10 uM, cell line HepG2-A16-CD81EGFP
# Conditions: human, HepG2-A16-CD81EGFP cells; read-out: INHIBITION
# Method in brief: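 Uninfected HepG2-A16-CD81EGFP cells, 3 × 10^3 per well, 1536-well, plated on prespotted compound at 10 μM final, parasite-free screening media added to match infected plates; puromycin 10 μM positive, DMSO 0.5% negative; run in parallel with 48 h PbLuc assay at 37 °C, 5% CO2; viability by CellTiter-Glo luminescence, normalized to controls.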
row,SMILES,cytotoxicity at 10 µM [%]
1,COc1ccc(Cl)cc1-c1nc(N)nc(N(C)C)n1,-4.01
2,COc1ccc(CN(C)C(=O)CSc2nnc(N)s2)c(OC)c1OC,7.59
3,N#Cc1cccnc1N1CCN(C(=O)CCC(=O)c2cccs2)CC1,-8.7
4,CCCC(O)CN1CC(C)(C)CN(C(=O)c2ccccc2)CC1=O (centres undefined),-0.295
5,CNC(=O)CC1c2cccnc2C(=O)N1Cc1ccccc1 (centres undefined),-2.51
6,COc1ccc(CN2CC(O)CN(C(=O)CC(C)C)CC2=O)cc1 (centres undefined),-0.634
7,CC(=O)Nc1ccc(C(=O)NCCCn2cccc2)cc1,-2.66
8,COCCNC(=O)NC1(c2nc(C)no2)CCCCC1,1.56
9,COC1(CNC(=O)NCc2ccccc2)CCSC1 (centres undefined),-2.42
10,Cc1nc(N2CCOCC2)nc(C)c1NC(=O)COc1ccccc1,4.17
11,O=S(=O)(NCCn1ccc(-c2cccs2)n1)C1CC1,-0.297
12,COc1ccc(NC(=O)Cn2nc(C)ccc2=O)cc1OC,1.57
13,O=C(CSC1CCc2ccccc2NC1=O)NCCc1ccco1 (centres undefined),-13
14,COC(=O)c1ccc(OC)c(Cn2cc(N)cn2)c1,-7.8
15,CCc1cc(O)n2nc(C3CCCN3C(=O)c3ccccn3)cc2n1 (centres undefined),-0.805
16,Cc1cc(C)n(C2CCN(S(=O)(=O)N3CCC(C)CC3)CC2)n1,6.36
17,CCCn1nccc1-c1nccnc1CC1CCN(C(C)=O)CC1,-6.15
18,CCC(=O)N1CCC(c2nc(C)ncc2-c2ccncc2)CC1,6.04
19,c1cc(CCNc2ccc(CC3CCNC3)cn2)ccn1 (centres undefined),3.09
20,CCCc1cc(C(=O)N[C@@H]2CC[C@@H](N3CCOCC3)[C@@H]2O)no1,-3.59
21,c1cncc(CN2CC(Cc3nccc4cc[nH]c34)C2)c1,-2.26
22,O=C(C1CCOCC1)N1CCOCC(Cc2ncccn2)C1 (centres undefined),1.38
23,Clc1cccc(Cl)c1CN(CCCN1CCOCC1)Cc1cccnc1,-0.52

row,SMILES,cytotoxicity at 10 µM [%]
1,Nc1nc(C2CCN(C(=O)c3cnco3)CC2)cs1,-3
2,Cc1nc(Nc2ncccn2)cc(C2CCCN2Cc2ncc[nH]2)n1 (centres undefined),-15.3
3,Cc1ncsc1CN1C[C@@H](O)[C@](O)(CNC(=O)c2ccccn2)C1,-0.973
4,O=S1(=O)NCC2(CCCN(Cc3ccccn3)C2)Oc2ncccc21 (centres undefined),2.22
5,Cc1ccc2c(c1)N(C(=O)c1cc[nH]c(=O)c1)CC(C)O2 (centres undefined),2.71
6,COc1cc(F)ccc1NC(=O)NCCNC(=O)OC(C)(C)C,-3.97
7,N#Cc1c(CN2CCCCC2Cn2cncn2)cn2ccccc12 (centres undefined),3.06
8,CC(C)CC1(C(=O)NCCc2nncn2C2CC2)CCC1,-1.06
9,O=C(CNC(=O)C1(c2ccc(F)cc2F)CCC1)Nc1cccnc1,-5.82
10,N#Cc1ccc(CN2CCCCC2Cn2cncn2)cc1 (centres undefined),-1.05
11,NC(=O)C(NC(=O)CSCc1ccc(Cl)s1)c1ccccc1 (centres undefined),9.12
12,CCCN(CC(=O)N(C)C)C(=O)c1ccc(-c2nc(C)cs2)cc1,-15.7
13,Cc1nn2cccnc2c1C(=O)NCc1ccnc(OCC2CC2)c1,-41.6
14,Cc1cc(Br)ccc1CNC(=O)C1(O)CCSCC1,8.88
15,COC(=O)CN(C(=O)c1ccco1)c1cccc(F)c1,-4.81
16,CC(C)(C)CC(=O)NCC(=O)NS(=O)(=O)c1cccnc1,-3.13
17,O=C1CC2(CCSC2)C(=O)N1CCCc1ccccc1 (centres undefined),6.43
18,Cc1csc(CN(CC2CCCO2)C(=O)c2ccc(C)nc2C)n1 (centres undefined),-1.19
19,Cn1c(NCCC(=O)N2CCCC2)c(C#N)c(=O)n(C)c1=O,-9.28
20,CC(=O)NCCC(=O)NCc1cc(Br)ccc1OC(F)F,-6.47
21,CSCC(=O)NCc1cc(Br)ccc1OC(F)F,-8.22
22,CCN1CCC(NC(=O)CN2CCCC2Cn2cccn2)CC1 (centres undefined),1.98
23,CC(C)NC(=O)Nc1ccccc1CN1CCOCC1,4.89

row,SMILES,cytotoxicity at 10 µM [%]
1,CN(C)C(=O)Cc1nc(CN2CCCCC2Cn2cncn2)cs1 (centres undefined),-0.868
2,CCCc1nc(C)c(C(=O)NC2CCN(C3CC3)C2)s1 (centres undefined),-7.82
3,CCn1cc(S(=O)(=O)NC(CO)Cc2c[nH]c3ccccc23)cn1 (centres undefined),10.8
4,CCc1cc(NC(=O)C2CCCN(C(=O)NCC(C)C)C2)[nH]n1 (centres undefined),-4.56
5,COc1cc(S(=O)(=O)Nc2cn[nH]c2)ccc1Br,-1.47
6,COc1cccc(NC(C(N)=O)c2ccc(Br)cc2)c1 (centres undefined),11.3
7,COCc1nc(CNc2cccc(-c3csc(C)n3)c2)cs1,1.98
8,O=C(Nc1ccccc1C(=O)N1CCCC1)NC1CCOCC1,-3.27
9,CS(=O)(=O)c1nccn1Cc1ccc(C(N)=O)cc1,6.77
10,Cc1nc(CSc2nc(=O)ccn2C(C)C)cs1,16.4
11,c1cc(CN2CCOC3(CCCC3)C2)no1,-8.29
12,CN1CCN(C(=O)C2CC=CC2)c2ccccc21,14.9
13,Cc1cccc(NS(=O)(=O)c2cnn(C)c2)c1C#N,-0.655
14,CN(Cc1ccc(F)cc1F)CC(C)(CO)CO,-2.52
15,CSC1(CNC(=O)N(C)Cc2ccc(Cl)s2)CCOCC1,8.08
16,Cc1ccc(C2CSCCN2C(=O)C2=CCCC2)o1 (centres undefined),-6.12
17,Cn1cc(-c2csc(CN3CCOCC3)n2)cn1,-11.4
18,CN1N=C(C(=O)N(Cc2ccco2)C2CC2)CCC1=O,-2.62
19,COCCC(=O)N1CC[C@@H]2O[C@@H](C)C[C@H]2C1,-2.78
20,CC(C)NC(=O)C1CN(C(=O)c2ccco2)CC12CCOCC2 (centres undefined),-0.516
21,Cc1occc1C(=O)N1CC[C@@H](N2CCOCC2)[C@@H]1Cc1ccccc1,-4.09
22,CS(=O)(=O)N1CCC2(CC1)CC(CC(=O)N1CCCC1)c1ccccc12 (centres undefined),-0.748
23,CCN(C)c1ncnc2c1CCN(Cc1ccoc1)CC2,-0.439

row,SMILES,cytotoxicity at 10 µM [%]
1,O=c1[nH]c(-c2ccncc2)ncc1-c1ccnc(N2CCOCC2)n1,-1.2
2,CCn1ccnc1CN(C)c1nc(-c2ccc(Cl)cc2)nc2c1CNC2,-12.7
3,Cn1ccc2c(-c3cc(N)nc(N4CCOCC4)n3)ccnc21,-3.67
4,CC(C)Nc1cc(N2CCC(n3cc(CCO)nn3)CC2)ncn1,16.3
5,CCc1cnc(N2Cc3cnc(C(C)(C)C)nc3C2)nc1,3.51
6,Cc1n[nH]c(CN2CCN(Cc3ccccc3)[C@@H]3CS(=O)(=O)C[C@@H]32)n1,-7.42
7,Cn1ncc2c(N3CCCC(C)(O)C3)nc(C(C)(C)C)nc21 (centres undefined),-43.6
8,c1ccc(Cc2noc(-c3ccc(NCC4CCCOC4)nc3)n2)cc1 (centres undefined),-1.05
9,COc1ccc(CN2CCCC3(CC2)CNC(=O)O3)cc1OC (centres undefined),5.75
10,c1cnc2nc(C3CCNCC3)[nH]c2c1,9.57
11,CC(=O)N1CCC(NC(C)c2cnn(-c3ccc(F)cc3F)c2C)CC1 (centres undefined),-6.4
12,CCCc1nccn1-c1cccc(C(C)O)c1 (centres undefined),5.82
13,Cc1cccc(CN2CCC(NS(C)(=O)=O)CC2)n1,9.87
14,CN(C)S(=O)(=O)N1CC[C@]2(O)CCN(Cc3cccc(F)c3)C[C@@H]2C1,-5.16
15,N#Cc1cccc(N2CCCC3(CCC(=O)N(C4CCCC4)C3)C2)n1 (centres undefined),-0.0436
16,CN(C)CC(C)(C)Cn1cnc(-c2ccccc2)c1-c1ncc[nH]1,9.21
17,Cc1nn(C)c(C)c1CN(CCO)C(=O)C1COc2ccccc2C1 (centres undefined),-8.07
18,CCc1ccc(CN2CCNC(C(=O)N3CCN(C)CC3)C2)o1 (centres undefined),-0.891
19,CCn1nc(C)c(CCNC(=O)C2CCCN(CC(N)=O)C2)c1C (centres undefined),-11.8
20,CCc1nnc2n1CCN(Cc1csc(Cc3ccccc3)n1)C2,-25
21,Cc1cc(NC(=O)CN2CCN(c3nccs3)C(C)C2)no1 (centres undefined),-9.66
22,Cc1cc(CN2CCC(N(C)Cc3nnc(C4CC4)n3C)C2)on1 (centres undefined),-11.6
23,Cc1ccccc1C1(C(=O)NCCN(C)C)CCOCC1,-1.95

row,SMILES,cytotoxicity at 10 µM [%]
1,Cc1nnc2n1CCN(C(=O)c1cc(Br)c(Cl)[nH]1)C2,-12.7
2,CN(Cc1ccc(O)cc1)C(=O)NC1CCCN(c2ncccn2)C1 (centres undefined),-9.63
3,CC(c1c(F)cccc1F)N1CCN(Cc2nccn2C)CC1 (centres undefined),-13.6
4,CCc1nnc2n1CCN(C(=O)c1ccnc(N(C)C)c1)C2,-21
5,Cc1nc(C2CCCN(C(=O)c3c(C)nn4cccnc34)C2)no1 (centres undefined),-7.62
6,Cn1cc(C2CCCN2CCC(=O)N2CCc3sccc3C2)cn1 (centres undefined),-8.25
7,COCCOc1ccccc1C(=O)N1CCCC(c2cc(C)[nH]n2)C1 (centres undefined),-22.6
8,COc1ccc(CNC(C)c2ccc3[nH]c(=O)[nH]c3c2)cc1 (centres undefined),-5.04
9,Cc1cnn(C2CCCN(C(=O)c3sccc3C#N)C2)c1 (centres undefined),0.736
10,Cn1cc(NC(=O)N2CCC(CN3CCCC3)CC2)ccc1=O,-11.5
11,c1ncn(CC2CCCCN2Cc2noc(C3CC3)n2)n1 (centres undefined),-0.935
12,O=C(Nc1ccccn1)C1=NN(c2ccccc2)C(=O)CN1,-1.53
13,CCc1c(C(=O)NC2CCS(=O)(=O)C2)cnn1-c1ccc(F)cc1 (centres undefined),-6.31
14,N#Cc1ccc(OCCN2CCc3c(ncn3C3CC3)C2)cc1,-0.318
15,CCc1nccn1C1CCCN(C(=O)c2csc(COC)n2)C1 (centres undefined),-8.11
16,NC(=O)N1CC2(CCNCC2)c2cc(Cl)ccc21,1.79
17,COc1cc(CN(CCCN(C)C)Cc2ccccn2)cc2c1OCO2,1.44
18,CC(C)c1nn(C)c(N(C)C)c1CNCc1cccc2cccnc12,-11.2
19,CC(C)c1nn(C)c(Cl)c1CNCc1ccc(N(C)C)nc1,-13.6
20,CC(C)(CN)NS(=O)(=O)c1cccc(F)c1F,-5.7
21,CNC(=O)[C@@]12CCO[C@@H]1CCN(Cc1scnc1C)C2,6.12
22,O=C(c1cccnc1)N1C[C@H]2CC[C@@H](C1)N(Cc1cc(F)ccc1F)C2,-10.2
